From PMC6687308 (Journal of natural products, 2017)
“Also recorded” adds a separate entry of the source. Where two headings read alike, the source gives them in different places.

What was measured:
[1] = tested on: TRPM2-overexpressing HEK293 cells; type: cell-based
human TRPM2 = human TRPM2 (Homo sapiens, UniProt O94759); type: cell-based; details: for TRPM2 current amplitudes at fivefold higher concentration: fivefold higher concentrations
TRPM2 = details: with preincubation; cited from earlier work
endogenous TRPM2 = endogenous TRPM2 (Rattus norvegicus, UniProt E9PTA2); type: cell-based
Procedure, shortened: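 INS-1 cells (RPMI, 10% FBS) were held in standard external Ringer's (pH 7.2) containing the test compound. Whole-cell currents were recorded during the first 60 min, at 21–25 °C. Pipette: 140 mM Cs-glutamate, unbuffered Ca2+, ADPR 100 or 500 μM. Ramps ran −100 to +100 mV (50 ms, 0.5 Hz). Amplitudes at −80 mV and 50 s were expressed as percent inhibition of control and fitted for IC50 and Hill coefficient.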

mouse TRPM7 = mouse TRPM7 (Mus musculus, UniProt Q923J1); assay: Whole-cell patch clamp of TRPM7 currents in tetracycline-inducible HEK293 cells; type: cell-based; details: +80 mV, 200 s
Procedure, shortened: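 Tetracycline-inducible HEK293 cells carrying FLAG-murine TRPM7 were induced with 1 μg/mL tetracycline 5–22 h beforehand. Cells were then incubated 15 min in culture medium with 100 nM, 500 nM or 2 μM test compound. Pipette: 140 mM K-glutamate with 10 mM BAPTA. Ramps ran −100 to +100 mV at 0.5 Hz, 21–25 °C. Amplitudes, not capacitance-corrected, were taken at +80 mV and 200 s, normalized, and fitted for IC50 and Hill coefficient.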

TRPV1 = TRPV1 (Rattus norvegicus, UniProt O35433); type: cell-based; details: 500 nM, 10 μM capsaicin
Chain of TRPV1 (O35433 whole entry): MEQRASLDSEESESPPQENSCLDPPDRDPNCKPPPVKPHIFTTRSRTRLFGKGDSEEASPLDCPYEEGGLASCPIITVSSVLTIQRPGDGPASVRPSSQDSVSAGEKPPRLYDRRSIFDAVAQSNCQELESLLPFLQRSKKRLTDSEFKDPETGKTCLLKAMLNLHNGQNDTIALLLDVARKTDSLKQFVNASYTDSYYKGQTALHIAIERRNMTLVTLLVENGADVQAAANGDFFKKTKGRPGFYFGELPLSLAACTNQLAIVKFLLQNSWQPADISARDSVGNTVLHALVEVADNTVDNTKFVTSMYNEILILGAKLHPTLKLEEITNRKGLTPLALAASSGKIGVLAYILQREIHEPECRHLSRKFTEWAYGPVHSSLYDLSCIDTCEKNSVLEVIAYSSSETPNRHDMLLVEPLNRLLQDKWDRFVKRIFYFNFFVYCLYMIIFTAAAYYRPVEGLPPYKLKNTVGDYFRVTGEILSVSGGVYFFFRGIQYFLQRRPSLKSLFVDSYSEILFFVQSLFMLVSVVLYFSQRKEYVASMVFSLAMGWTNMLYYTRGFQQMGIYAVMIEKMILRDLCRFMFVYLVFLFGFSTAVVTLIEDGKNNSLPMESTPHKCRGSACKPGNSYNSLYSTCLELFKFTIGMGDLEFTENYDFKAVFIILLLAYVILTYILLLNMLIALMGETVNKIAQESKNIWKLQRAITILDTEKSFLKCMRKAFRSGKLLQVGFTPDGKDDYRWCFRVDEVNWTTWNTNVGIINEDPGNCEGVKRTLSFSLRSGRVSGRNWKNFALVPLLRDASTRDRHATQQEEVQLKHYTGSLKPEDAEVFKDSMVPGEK
Procedure, shortened: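 INS-1 cells were incubated with 500 nM test compound or none in standard external Ringer's solution before whole-cell patch clamp at 21–25 °C. Pipette: 140 mM Cs-glutamate, 8 NaCl, 1 MgCl2, 10 HEPES (pH 7.2), with Ca2+ left unbuffered. Ramps ran −100 to +100 mV over 50 ms at 0.5 Hz from a 0 mV holding potential. Amplitudes were taken at −80 mV.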

CRAC (Orai1/STIM1) = CRAC (Orai1/STIM1) (Homo sapiens, UniProt Q96D31); type: cell-based; details: 2 μM, 30–60 min exposure
Chain of CRAC (Orai1/STIM1) (Q96D31 whole entry, species assumed): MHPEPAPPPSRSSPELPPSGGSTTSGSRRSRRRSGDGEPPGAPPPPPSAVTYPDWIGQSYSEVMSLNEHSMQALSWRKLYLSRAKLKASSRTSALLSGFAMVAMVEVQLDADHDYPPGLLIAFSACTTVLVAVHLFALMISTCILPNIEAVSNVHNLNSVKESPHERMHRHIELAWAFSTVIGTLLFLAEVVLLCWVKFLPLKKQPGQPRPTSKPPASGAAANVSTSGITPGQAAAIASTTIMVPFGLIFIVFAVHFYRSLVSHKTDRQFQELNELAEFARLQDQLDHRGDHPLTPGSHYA
Chain of CRAC (Orai1/STIM1) (Q13586 23-685 partner, species assumed): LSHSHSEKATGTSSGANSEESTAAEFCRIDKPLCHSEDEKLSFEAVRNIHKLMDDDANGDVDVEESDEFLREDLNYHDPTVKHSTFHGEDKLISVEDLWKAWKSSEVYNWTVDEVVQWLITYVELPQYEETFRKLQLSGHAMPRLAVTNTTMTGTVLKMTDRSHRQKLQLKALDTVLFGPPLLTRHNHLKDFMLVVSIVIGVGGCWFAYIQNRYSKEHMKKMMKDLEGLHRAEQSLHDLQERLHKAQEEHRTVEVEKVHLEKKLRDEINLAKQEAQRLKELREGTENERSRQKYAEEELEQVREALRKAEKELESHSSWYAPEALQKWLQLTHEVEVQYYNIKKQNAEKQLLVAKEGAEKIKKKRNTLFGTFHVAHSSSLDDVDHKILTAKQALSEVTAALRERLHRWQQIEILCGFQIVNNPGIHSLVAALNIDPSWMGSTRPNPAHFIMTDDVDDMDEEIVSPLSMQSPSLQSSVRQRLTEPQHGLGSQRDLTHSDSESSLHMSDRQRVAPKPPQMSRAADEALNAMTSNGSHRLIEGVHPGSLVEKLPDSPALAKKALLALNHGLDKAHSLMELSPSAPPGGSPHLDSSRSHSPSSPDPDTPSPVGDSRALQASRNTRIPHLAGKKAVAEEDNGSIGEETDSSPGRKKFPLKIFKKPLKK
Procedure, shortened: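 HEK293 cells stably expressing STIM1 were transiently transfected with CRACM1-pIRES2-EGFP and patched 24–48 h later, with EGFP identifying cotransfected cells. External solution contained 10 mM CaCl2 and 10 mM TEA-Cl (pH 7.2, 300 mOsm). Ramps ran −150 to +150 mV over 50 ms. Bath solution was control or supplemented with test compound. Current–voltage relationships were taken at 100 s.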

INS-1 cells = assay: Appearance of INS-1 cells during exposure in patch-clamp sessions; type: cell-based, rat
Procedure, shortened: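 Rat insulinoma INS-1 cells were grown at 37 °C, 5% CO2 in RPMI with 10% FBS. During whole-cell patch-clamp sessions at 21–25 °C, cells were held in standard external Ringer's solution with continual exposure to the test compound.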

endogenous TRPM4 = endogenous TRPM4 (Homo sapiens, UniProt Q8TD43); assay: Whole-cell patch clamp of endogenous TRPM4-like currents in Jurkat T lymphocytes; type: cell-based; details: 500 nM
Chain of endogenous TRPM4 (Q8TD43 whole entry): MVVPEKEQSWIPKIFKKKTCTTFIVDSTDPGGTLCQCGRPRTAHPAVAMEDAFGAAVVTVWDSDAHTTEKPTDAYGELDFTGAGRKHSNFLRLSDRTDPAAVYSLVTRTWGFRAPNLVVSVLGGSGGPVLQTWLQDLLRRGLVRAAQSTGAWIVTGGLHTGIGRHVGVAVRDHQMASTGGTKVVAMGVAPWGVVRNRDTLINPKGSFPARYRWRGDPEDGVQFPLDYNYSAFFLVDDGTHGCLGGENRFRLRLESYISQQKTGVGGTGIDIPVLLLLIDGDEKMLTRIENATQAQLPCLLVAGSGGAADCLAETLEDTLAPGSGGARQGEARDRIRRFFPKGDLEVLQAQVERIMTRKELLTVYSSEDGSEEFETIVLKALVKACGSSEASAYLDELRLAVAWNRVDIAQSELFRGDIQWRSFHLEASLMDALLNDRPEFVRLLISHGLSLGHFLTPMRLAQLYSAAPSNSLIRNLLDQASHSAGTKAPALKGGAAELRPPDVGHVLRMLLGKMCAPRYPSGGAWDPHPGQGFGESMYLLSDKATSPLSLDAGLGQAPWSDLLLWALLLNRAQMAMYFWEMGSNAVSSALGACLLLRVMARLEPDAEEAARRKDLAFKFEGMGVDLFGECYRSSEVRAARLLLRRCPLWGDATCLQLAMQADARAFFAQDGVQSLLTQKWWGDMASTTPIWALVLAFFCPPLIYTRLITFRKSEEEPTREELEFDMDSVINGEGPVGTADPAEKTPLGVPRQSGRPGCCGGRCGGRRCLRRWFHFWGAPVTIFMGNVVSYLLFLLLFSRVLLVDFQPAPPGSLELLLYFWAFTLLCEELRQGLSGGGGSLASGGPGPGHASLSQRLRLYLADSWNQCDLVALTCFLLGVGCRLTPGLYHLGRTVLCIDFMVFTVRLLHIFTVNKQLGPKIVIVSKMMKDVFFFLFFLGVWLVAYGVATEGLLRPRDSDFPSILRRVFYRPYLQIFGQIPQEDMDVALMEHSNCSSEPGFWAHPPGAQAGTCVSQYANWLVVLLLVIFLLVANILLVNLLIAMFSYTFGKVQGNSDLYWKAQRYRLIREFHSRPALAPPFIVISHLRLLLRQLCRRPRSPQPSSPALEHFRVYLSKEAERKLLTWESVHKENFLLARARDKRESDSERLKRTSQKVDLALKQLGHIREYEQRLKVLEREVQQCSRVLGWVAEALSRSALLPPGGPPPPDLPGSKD
Procedure, shortened: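 Jurkat T cells were incubated with 500 nM test compound or none in standard external solution before whole-cell recording. Recordings were made within the first 60 min of incubation. Pipette: Cs-glutamate-based solution with intracellular Ca2+ clamped to 2 μM. Ramps ran −100 to +100 mV (50 ms, 0.5 Hz) from 0 mV, at 21–25 °C. Currents were extracted at −80 mV.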

Chain of human TRPM2 (O94759 whole entry): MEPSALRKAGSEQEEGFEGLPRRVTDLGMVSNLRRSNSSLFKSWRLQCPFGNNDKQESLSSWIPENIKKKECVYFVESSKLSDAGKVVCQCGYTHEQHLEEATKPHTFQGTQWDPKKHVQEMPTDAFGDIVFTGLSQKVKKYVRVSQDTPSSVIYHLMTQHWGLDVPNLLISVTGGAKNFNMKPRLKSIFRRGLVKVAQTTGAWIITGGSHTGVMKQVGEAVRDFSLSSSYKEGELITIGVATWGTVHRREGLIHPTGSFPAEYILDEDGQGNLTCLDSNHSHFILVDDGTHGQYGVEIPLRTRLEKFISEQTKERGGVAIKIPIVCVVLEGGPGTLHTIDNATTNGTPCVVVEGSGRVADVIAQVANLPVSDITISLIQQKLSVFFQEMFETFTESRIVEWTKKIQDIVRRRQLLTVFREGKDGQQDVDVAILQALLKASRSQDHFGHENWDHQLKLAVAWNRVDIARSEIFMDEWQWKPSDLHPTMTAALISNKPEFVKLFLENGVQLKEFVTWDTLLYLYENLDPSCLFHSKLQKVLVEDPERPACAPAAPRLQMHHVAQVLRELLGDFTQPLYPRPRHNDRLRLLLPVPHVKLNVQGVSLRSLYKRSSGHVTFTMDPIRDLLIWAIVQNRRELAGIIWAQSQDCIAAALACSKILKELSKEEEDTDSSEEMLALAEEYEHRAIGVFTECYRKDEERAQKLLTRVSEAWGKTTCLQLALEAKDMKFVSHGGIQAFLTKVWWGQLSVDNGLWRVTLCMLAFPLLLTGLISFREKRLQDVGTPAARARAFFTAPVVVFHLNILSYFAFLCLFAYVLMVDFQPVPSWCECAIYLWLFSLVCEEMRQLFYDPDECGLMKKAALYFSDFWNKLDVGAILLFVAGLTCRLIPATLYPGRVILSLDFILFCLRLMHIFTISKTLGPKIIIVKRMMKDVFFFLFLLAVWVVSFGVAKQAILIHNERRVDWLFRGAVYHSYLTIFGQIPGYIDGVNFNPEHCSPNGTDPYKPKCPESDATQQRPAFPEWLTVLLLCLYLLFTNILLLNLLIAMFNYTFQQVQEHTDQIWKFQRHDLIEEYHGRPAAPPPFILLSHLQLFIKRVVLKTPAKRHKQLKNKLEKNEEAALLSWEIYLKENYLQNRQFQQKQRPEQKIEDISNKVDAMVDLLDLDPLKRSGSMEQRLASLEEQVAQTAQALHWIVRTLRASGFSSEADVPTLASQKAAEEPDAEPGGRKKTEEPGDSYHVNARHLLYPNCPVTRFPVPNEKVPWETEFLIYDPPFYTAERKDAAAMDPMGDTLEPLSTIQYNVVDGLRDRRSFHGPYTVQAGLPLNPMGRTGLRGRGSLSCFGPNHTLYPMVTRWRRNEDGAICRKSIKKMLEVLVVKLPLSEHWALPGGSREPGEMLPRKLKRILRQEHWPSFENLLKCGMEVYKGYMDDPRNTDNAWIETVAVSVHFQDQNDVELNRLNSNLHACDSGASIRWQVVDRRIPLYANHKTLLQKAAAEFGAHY

O=c1[nH]c2ccccc2n1C1CCN(Cc2ccc(-c3nc4cc5[nH]cnc5cc4nc3-c3ccccc3)cc2)CC1 [Akt inhibitor VIII, 1,3-dihydro-1-(1-((4-(6-phenyl-1H-imidazo[4,5-g]quinoxalin-7-yl)phenyl)methyl)-4-piperidinyl)-2H-benzimidazol-2-one]
Effect on cell viability at fivefold higher concentration [1]: affected cell viability | Effect on TRPM2-mediated currents (human TRPM2; 200 nM, 60 min preincubation, 500 μM ADPR): failed to affect | TRPM2 current amplitudes at fivefold higher concentration (human TRPM2; data not shown): comparable to control cells

O=C1NCCc2c(OCCCCN3CCCCC3)cccc21 [DPQ, 3,4-dihydro-5-[4-(1-piperidinyl)butoxyl]-1(2H)-isoquinolinone]
Effect on TRPM2-mediated currents (ADPR in pipet) (human TRPM2; PARP-1 inhibitors, 100 μM ADPR, first 60 min): did not affect

COc1cc(/C=C/C(=O)CC(=O)/C=C/c2ccc(O)c(OC)c2)ccc1O [curcumin]
Concentration range blocking TRPM2 currents (TRPM2): low nanomolar range

O=C(O)CC[C@@H](Cc1ccc(OCc2ccccc2)cc1)NC(=O)CCCCCCc1ccccc1 [sPLA2 inhibitor, 5-(4-benzyloxyphenyl)-4S-(7-phenylheptanoylamino)pentanoic acid]
Cell death during a 1 h recording session ([1]; 5–10-fold higher concentrations, data not shown): significant cell death | Effect on TRPM2-mediated currents (human TRPM2; 5 μM, 100 μM ADPR): lack of effect

CC(=O)O[C@H]1C[C@@H]2[C@@]3(C)CCCC(C)(C)[C@@H]3CC[C@@]2(C)[C@@H]2CC=C(C=O)[C@H](C=O)[C@@]12C [scalaradial]
Effect on ADPR-induced currents (endogenous TRPM2; 0.5–2.0 μM): largely abolished | Hill coefficient of INS-1 TRPM2 dose-response fit (endogenous TRPM2; −80 mV, 50 s): 4 | Hill coefficient of TRPM7 concentration-response fit (mouse TRPM7): 2 | Effect on TRPV1 current (TRPV1): does not inhibit; also recorded: failed to inhibit | Effect on CRAC currents (CRAC (Orai1/STIM1)): no significant inhibition; also recorded: did not significantly affect; also recorded: failed to inhibit | Time cells appeared healthy with continual exposure (INS-1 cells; 500 nM and lower concentrations): at least 1 h | Condition of INS-1 cells (INS-1 cells; 2 μM): rapidly deteriorated | Effect on TRPM4 current (endogenous TRPM4): without affecting the current; also recorded: failed to inhibit | Incubation time to reach full potency (full onset) of TRPM2 inhibition (human TRPM2; 2 μM scalaradial): ~ 20 min | Effect of acute application on TRPM2 currents (human TRPM2; 2 μM, acute application): did not significantly affect | Hill coefficient of TRPM2 concentration-response fit (human TRPM2; 30–60 min incubation, −80 mV, 100 s): 1.3 | Time dependency of TRPM2 inhibition when added internally (human TRPM2; added to the cell internally, data not shown): not affected | Time to recovery of TRPM2 currents after drug removal (human TRPM2; after 60 min incubation in 2 μM): ≤ 5 min

COC[C@H]1OC(=O)c2coc3c2[C@@]1(C)C1=C(C3=O)[C@@H]2CCC(=O)[C@@]2(C)C[C@H]1OC(C)=O [wortmannin]
Effect on cell viability at fivefold higher concentration ([1]; fivefold higher concentrations, cell rounding, granule formation, blebbing, data not shown): affected cell viability | Effect on TRPM2-mediated currents (human TRPM2; 20 nM, 60 min preincubation, 500 μM ADPR): failed to affect | TRPM2 current amplitudes at fivefold higher concentration (human TRPM2; data not shown): comparable to control cells
